24 molecules from ChEMBL document CHEMBL5150051, “Identification and Characterization of a Novel Indoleamine 2,3-Dioxygenase 1 Protein Degrader for Glioblastoma” (J Med Chem, 2022) can be followed below.

The target of experiment [1] is von Hippel-Lindau disease tumor suppressor/Indoleamine 2,3-dioxygenase 1 (Homo sapiens) (UniProt P14902+P40337). The experiment in a line: Protac activity at IDO1/VHL in IFNgamma-stimulated human U87 cells assessed as IDO1 degradation at 10 uM measured after 24 hrs by Western blotting analysis relative to control. Type of experiment: cell-based. An outline of the steps:
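U87 GBM cells primed with human IFNγ 50 ng/mL for 24 h, then exposed to PROTAC at 10 μM for 24 h. Lysates run on western blot; IDO1 bands quantified by densitometry and expressed as percent of normalized IDO1 protein level.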

Experiment [2] addresses Indoleamine 2,3-dioxygenase 1 (Homo sapiens, UniProt P14902). The experiment in a line: Binding affinity to IDO1 (unknown origin) assessed as dissociation constant by bio-layer interferometry assay. An outline of the steps:
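Bio-layer interferometry measured binding to IDO1 at 30 °C in PBS with 0.5% DMSO. Kd, kon and koff were derived.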

Experiment [3] concerns the target Protein cereblon/Indoleamine 2,3-dioxygenase 1 (Homo sapiens, UniProt P14902+Q96SW2). The experiment in a line: Protac activity at CRBN/IDO1 in human U87 cells assessed as decrease in phosphorylated NF-kappaB p65 in nucleus at 1 to 10 uM measured after 24 hrs by Western blot analysis. Type of experiment: cell-based. To be noted: dose 1-10 µM. (In general: A western blot detects proteins with antibodies after separation by electrophoresis.)

Activity calls are given as the source filed them. The calls are words filed in the database; no cut-off is given here.

von Hippel-Lindau disease tumor suppressor/Indoleamine 2,3-dioxygenase 1 (Homo sapiens), sequence (P14902 whole entry, looked up): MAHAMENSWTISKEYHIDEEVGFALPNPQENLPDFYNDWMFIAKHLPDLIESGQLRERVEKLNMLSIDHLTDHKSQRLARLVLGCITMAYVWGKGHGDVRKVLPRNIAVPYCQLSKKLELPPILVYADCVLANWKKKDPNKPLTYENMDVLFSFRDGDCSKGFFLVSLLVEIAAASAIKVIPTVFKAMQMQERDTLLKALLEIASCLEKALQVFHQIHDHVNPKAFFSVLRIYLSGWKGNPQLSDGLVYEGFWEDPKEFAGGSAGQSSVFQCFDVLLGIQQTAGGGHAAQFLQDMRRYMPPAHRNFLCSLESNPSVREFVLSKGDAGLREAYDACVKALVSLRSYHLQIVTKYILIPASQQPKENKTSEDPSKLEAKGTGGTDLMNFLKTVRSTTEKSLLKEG
von Hippel-Lindau disease tumor suppressor/Indoleamine 2,3-dioxygenase 1 (Homo sapiens), sequence (P40337 whole entry, looked up): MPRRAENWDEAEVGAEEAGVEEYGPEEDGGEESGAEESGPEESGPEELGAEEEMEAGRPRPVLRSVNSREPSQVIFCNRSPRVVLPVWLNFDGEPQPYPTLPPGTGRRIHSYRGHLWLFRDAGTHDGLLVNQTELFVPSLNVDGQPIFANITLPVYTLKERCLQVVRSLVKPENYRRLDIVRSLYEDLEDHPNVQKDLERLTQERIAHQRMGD
Indoleamine 2,3-dioxygenase 1, sequence (P14902 whole entry): as the sequence (P14902 whole entry, looked up) above
Protein cereblon/Indoleamine 2,3-dioxygenase 1, sequence (P14902 whole entry, looked up): as above
Protein cereblon/Indoleamine 2,3-dioxygenase 1, sequence (Q96SW2 whole entry, looked up): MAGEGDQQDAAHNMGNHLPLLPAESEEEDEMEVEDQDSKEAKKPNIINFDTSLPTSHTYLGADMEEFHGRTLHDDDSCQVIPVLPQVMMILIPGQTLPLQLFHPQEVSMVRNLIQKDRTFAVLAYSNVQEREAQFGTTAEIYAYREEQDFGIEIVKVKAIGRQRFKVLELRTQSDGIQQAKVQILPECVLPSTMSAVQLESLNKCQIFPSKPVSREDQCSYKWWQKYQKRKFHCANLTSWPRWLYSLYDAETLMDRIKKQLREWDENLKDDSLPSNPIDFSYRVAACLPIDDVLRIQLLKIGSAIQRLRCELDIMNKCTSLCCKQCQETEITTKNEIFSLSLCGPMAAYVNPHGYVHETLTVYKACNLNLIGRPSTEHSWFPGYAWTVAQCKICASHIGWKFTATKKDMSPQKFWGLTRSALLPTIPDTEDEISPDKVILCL

`Cc1ncsc1-c1ccc(CNC(=O)[C@@H]2C[C@@H](O)CN2C(=O)[C@@H](NC(=O)C2(F)CC2)C(C)(C)C)c(OCCOCCOCCOCCOCCOCCOc2ccc(NC(=O)[C@H](C)[C@H]3CC[C@@H](c4ccnc5ccc(F)cc54)CC3)cc2)c1`: in experiment [1], the Activity stood at 27%. With `Cc1ncsc1-c1ccc(CNC(=O)[C@@H]2C[C@@H](O)CN2C(=O)[C@@H](NC(=O)C2(F)CC2)C(C)(C)C)c(OCCOCCOCCOc2cc(NC(=O)[C@H](C)[C@H]3CC[C@@H](c4ccnc5ccc(F)cc54)CC3)ccc2Cl)c1`, the Activity in experiment [1] was found to be 0%. `Cc1ncsc1-c1ccc(CNC(=O)[C@@H]2C[C@@H](O)CN2C(=O)[C@@H](NC(=O)C2(F)CC2)C(C)(C)C)c(OCCOCCC(=O)N2CCC(Oc3ccc(NC(=O)[C@H](C)[C@H]4CC[C@@H](c5ccnc6ccc(F)cc65)CC4)cc3)CC2)c1`: the Activity in experiment [1] stood at 72%. On the same count and under the same terms, the figure for `Cc1ncsc1-c1ccc(CNC(=O)[C@@H]2C[C@@H](O)CN2C(=O)[C@@H](NCCOCCOCCOCCOCCOc2cc(NC(=O)[C@H](C)[C@H]3CC[C@@H](c4ccnc5ccc(F)cc54)CC3)ccc2Cl)C(C)(C)C)cc1` is 0%. On the same count and under the same terms, with `Cc1ncsc1-c1ccc(CNC(=O)[C@@H]2C[C@@H](O)CN2C(=O)[C@@H](NC(=O)C2(F)CC2)C(C)(C)C)c(OCCOCCOCCOCCOCCOCCOc2cc(NC(=O)[C@H](C)[C@H]3CC[C@@H](c4ccnc5ccc(F)cc54)CC3)ccc2Cl)c1` the figure was 0%; with `Cc1ncsc1-c1ccc(CNC(=O)[C@@H]2C[C@@H](O)CN2C(=O)[C@@H](NCCOCCOCCOCCOc2ccc(NC(=O)[C@H](C)[C@H]3CC[C@@H](c4ccnc5ccc(F)cc54)CC3)cc2)C(C)(C)C)cc1`, 0%; with `Cc1ncsc1-c1ccc(CNC(=O)[C@@H]2C[C@@H](O)CN2C(=O)[C@@H](NCCOCCC(=O)N2CCC(Oc3ccc(NC(=O)[C@H](C)[C@H]4CC[C@@H](c5ccnc6ccc(F)cc65)CC4)cc3)CC2)C(C)(C)C)cc1`, 88%. The same measure, in the same setting: the figure for `Cc1ncsc1-c1ccc(CNC(=O)[C@@H]2C[C@@H](O)CN2C(=O)[C@@H](NC(=O)C2(F)CC2)C(C)(C)C)c(OCCOCCC(=O)N2CC(Oc3ccc(NC(=O)[C@H](C)[C@H]4CC[C@@H](c5ccnc6ccc(F)cc65)CC4)cc3)C2)c1` is 20%; for `Cc1ncsc1-c1ccc(CNC(=O)[C@@H]2C[C@@H](O)CN2C(=O)[C@@H](NC(=O)C2(F)CC2)C(C)(C)C)c(OCCCOc2cc(NC(=O)[C@H](C)[C@H]3CC[C@@H](c4ccnc5ccc(F)cc54)CC3)ccc2Cl)c1` it is 0%.

Take `Cc1ncsc1-c1ccc(CNC(=O)[C@@H]2C[C@@H](O)CN2C(=O)[C@@H](NCCOCCOc2cc(NC(=O)[C@H](C)[C@H]3CC[C@@H](c4ccnc5ccc(F)cc54)CC3)ccc2Cl)C(C)(C)C)cc1`: the Activity in experiment [1] is 0%. The same measure, in the same setting: the figure for `Cc1ncsc1-c1ccc(CNC(=O)[C@@H]2C[C@@H](O)CN2C(=O)[C@@H](NC(=O)C2(F)CC2)C(C)(C)C)c(OCCOCCOCCOCCOCCOc2cc(NC(=O)[C@H](C)[C@H]3CC[C@@H](c4ccnc5ccc(F)cc54)CC3)ccc2Cl)c1` is 0%; for `Cc1ncsc1-c1ccc(CNC(=O)[C@@H]2C[C@@H](O)CN2C(=O)[C@@H](NCCOCCOCCOc2cc(NC(=O)[C@H](C)[C@H]3CC[C@@H](c4ccnc5ccc(F)cc54)CC3)ccc2Cl)C(C)(C)C)cc1` it is 0%. On the same count and under the same terms, the figure for `Cc1ncsc1-c1ccc(CNC(=O)[C@@H]2C[C@@H](O)CN2C(=O)[C@@H](NC(=O)C2(F)CC2)C(C)(C)C)c(OCCOCCOCCCN2CCC(Oc3ccc(NC(=O)[C@H](C)[C@H]4CC[C@@H](c5ccnc6ccc(F)cc65)CC4)cc3)CC2)c1` is 0%; for `Cc1ncsc1-c1ccc(CNC(=O)[C@@H]2C[C@@H](O)CN2C(=O)[C@@H](NCCOCCOCCC(=O)N2CCC(Oc3ccc(NC(=O)[C@H](C)[C@H]4CC[C@@H](c5ccnc6ccc(F)cc65)CC4)cc3)CC2)C(C)(C)C)cc1` it is 67%; for `Cc1ncsc1-c1ccc(CNC(=O)[C@@H]2C[C@@H](O)CN2C(=O)[C@@H](NC(=O)C2(F)CC2)C(C)(C)C)c(OCCCCOc2ccc(NC(=O)[C@H](C)[C@H]3CC[C@@H](c4ccnc5ccc(F)cc54)CC3)cc2)c1` it is 10%.

As for `Cc1ncsc1-c1ccc(CNC(=O)[C@@H]2C[C@@H](O)CN2C(=O)[C@@H](NCCCCOc2ccc(NC(=O)[C@H](C)[C@H]3CC[C@@H](c4ccnc5ccc(F)cc54)CC3)cc2)C(C)(C)C)cc1`, in experiment [1], the Activity worked out at 0%.

As for `Cc1ncsc1-c1ccc(CNC(=O)[C@@H]2C[C@@H](O)CN2C(=O)[C@@H](NCCOCCOCCOCCOc2cc(NC(=O)[C@H](C)[C@H]3CC[C@@H](c4ccnc5ccc(F)cc54)CC3)ccc2Cl)C(C)(C)C)cc1`, the Activity in experiment [1] turned out to be 0%. `Cc1ncsc1-c1ccc(CNC(=O)[C@@H]2C[C@@H](O)CN2C(=O)[C@@H](NC(=O)C2(F)CC2)C(C)(C)C)c(OCCOCCOCCOc2ccc(NC(=O)[C@H](C)[C@H]3CC[C@@H](c4ccnc5ccc(F)cc54)CC3)cc2)c1`: in experiment [1], the Activity was 0%. For the molecule `Cc1ncsc1-c1ccc(CNC(=O)[C@@H]2C[C@@H](O)CN2C(=O)[C@@H](NC(=O)C2(F)CC2)C(C)(C)C)c(OCCOCCOc2ccc(NC(=O)[C@H](C)[C@H]3CC[C@@H](c4ccnc5ccc(F)cc54)CC3)cc2)c1`, in experiment [1], the Activity was 39%. On the same count and under the same terms, the figure for `Cc1ncsc1-c1ccc(CNC(=O)[C@@H]2C[C@@H](O)CN2C(=O)[C@@H](NCCOCCOCCOc2ccc(NC(=O)[C@H](C)[C@H]3CC[C@@H](c4ccnc5ccc(F)cc54)CC3)cc2)C(C)(C)C)cc1` is 0%; for `Cc1ncsc1-c1ccc(CNC(=O)[C@@H]2C[C@@H](O)CN2C(=O)[C@@H](NCCOCCOc2ccc(NC(=O)[C@H](C)[C@H]3CC[C@@H](c4ccnc5ccc(F)cc54)CC3)cc2)C(C)(C)C)cc1` it is 0%.

In the case of `Cc1ncsc1-c1ccc(CNC(=O)[C@@H]2C[C@@H](O)CN2C(=O)[C@@H](NC(=O)C2(F)CC2)C(C)(C)C)c(OCCCCCCOc2cc(NC(=O)[C@H](C)[C@H]3CC[C@@H](c4ccnc5ccc(F)cc54)CC3)ccc2Cl)c1`, in experiment [1], the Activity came to 0%.

As usually defined, the Kd is the equilibrium constant for the complex coming apart. For `C[C@@H](C(=O)Nc1ccc(OC2CCN(C(=O)CCOCCOCCNc3cccc4c3C(=O)N(C3CCC(=O)N(C)C3=O)C4=O)CC2)cc1)[C@H]1CC[C@@H](c2ccnc3ccc(F)cc32)CC1` (stereo not given in full), the Kd in experiment [2] came out at 1100 nM. For the same molecule, the result in experiment [3] was Active. For the molecule `Cc1ncsc1-c1ccc(CNC(=O)[C@H]2C[C@H](O)CN2C(=O)[C@H](NCCCOc2cc(NC(=O)[C@H](C)[C@H]3CC[C@@H](c4ccnc5ccc(F)cc54)CC3)ccc2Cl)C(C)(C)C)cc1`, in experiment [1], the Activity came out at 0%.
